Measured values: ChEMBL document CHEMBL1811814, “Synthesis and evaluation of indole, pyrazole, chromone and pyrimidine based conjugates for tumor growth inhibitory activities--development of highly efficacious cytotoxic agents” (Eur J Med Chem, 2010)

Columns and labels:
Format in all cases: functional
SF-295 = test: Growth inhibition of human SF295 cells
IGROV-1 [1] = test: Growth inhibition of human IGROV1 cells
Procedure, shortened: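 Follow-up panel testing at five concentrations (10^-4, 10^-5, 10^-6, 10^-7 and 10^-8 M) across the 60 human tumor cell lines. GI50 was obtained for each line from the concentration-response data, with the panel average GI50 also reported.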

SK-MEL-5 [2] = test: Growth inhibition of human SK-MEL-5 cells
CAKI-1 = test: Growth inhibition of human Caki1 cells
UACC-257 = test: Growth inhibition of human UACC257 cells
ACHN [3] = test: Growth inhibition of human ACHN cells
KM12 = test: Growth inhibition of human KM12 cells
SNB-19 = test: Growth inhibition of human SNB19 cells assessed tumor cell growth at 10^-5 M; parameters: scale not given: the % may be the effect or the level left
Procedure, shortened: (§1)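 Single-dose screen at 10^-5 M across the 60 human tumor cell line panel, run to NCI standards. The value is the percent growth of each cell line in the presence of compound. Compounds active at this dose moved on to five-concentration testing (10^-4 to 10^-8 M).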

M14 [4] = test: Growth inhibition of human M14 cells
NCI-H522 [5] = test: Growth inhibition of human NCI-H522 cells assessed tumor cell growth at 10^-5 M; parameters: scale not given: the % may be the effect or the level left
Procedure, shortened: (§2)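 NCI 60-human-tumor-cell-line panel screen. Each compound was tested at a single concentration of 10^-5 M, and percent growth of tumor cells was recorded for each cell line. Growth inhibition was expressed from these percent-growth values.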

LOX IMVI [6] = test: Growth inhibition of human LOXIMVI cells
SK-MEL-5 [7] = test: Growth inhibition of human SK-MEL-5 cells assessed tumor cell growth at 10^-5 M; parameters: scale not given: the % may be the effect or the level left; procedure, shortened: as §2
SK-OV-3 [8] = test: Growth inhibition of human SKOV3 cells
NCI-H522 [9] = test: Growth inhibition of human NCI-H522 cells
SN12C = test: Growth inhibition of human SN12C cells
[10] = Growth inhibition of human Hs 578T cells assessed tumor cell growth at 10^-5 M; parameters: scale not given: the % may be the effect or the level left; procedure, shortened: as §2
UO-31 [11] = test: Growth inhibition of human UO31 cells
[12] = Growth inhibition of human Hs 578T cells
IGROV-1 [13] = test: Growth inhibition of human IGROV1 cells assessed tumor cell growth at 10^-5 M; parameters: scale not given: the % may be the effect or the level left; procedure, shortened: as §2
SNB-75 [14] = test: Growth inhibition of human SNB75 cells
TK-10 [15] = test: Growth inhibition of human TK10 cells
COLO 205 = test: Growth inhibition of human COLO205 cells
UO-31 [16] = test: Growth inhibition of human UO31 cells assessed tumor cell growth at 10^-5 M; parameters: scale not given: the % may be the effect or the level left; procedure, shortened: as §1
LOX IMVI [17] = test: Growth inhibition of human LOXIMVI cells assessed tumor cell growth at 10^-5 M; parameters: scale not given: the % may be the effect or the level left; procedure, shortened: as §2
K562 [18] = test: Growth inhibition of human K562 cells
ACHN [19] = test: Growth inhibition of human ACHN cells assessed tumor cell growth at 10^-5 M; parameters: scale not given: the % may be the effect or the level left; procedure, shortened: as §2
HCT-15 = test: Growth inhibition of human HCT15 cells assessed tumor cell growth at 10^-5 M; parameters: scale not given: the % may be the effect or the level left; procedure, shortened: as §2
OVCAR-4 = test: Growth inhibition of human OVCAR4 cells
U-251 = test: Growth inhibition of human U251 cells assessed tumor cell growth at 10^-5 M; parameters: scale not given: the % may be the effect or the level left; procedure, shortened: as §1
NCI-H226 = test: Growth inhibition of human NCI-H226 cells assessed tumor cell growth at 10^-5 M; parameters: scale not given: the % may be the effect or the level left; procedure, shortened: as §2
OVCAR-5 [20] = test: Growth inhibition of human OVCAR5 cells assessed tumor cell growth at 10^-5 M; parameters: scale not given: the % may be the effect or the level left; procedure, shortened: as §2
TK-10 [21] = test: Growth inhibition of human TK10 cells assessed tumor cell growth at 10^-5 M; parameters: scale not given: the % may be the effect or the level left; procedure, shortened: as §1
SF-539 = test: Growth inhibition of human SF539 cells assessed tumor cell growth at 10^-5 M; parameters: scale not given: the % may be the effect or the level left; procedure, shortened: as §2
M14 [22] = test: Growth inhibition of human M14 cells assessed tumor cell growth at 10^-5 M; parameters: scale not given: the % may be the effect or the level left; procedure, shortened: as §2
NCI/ADR-RES = test: Growth inhibition of human NCI/ADR-RES cells
HCT-116 = test: Growth inhibition of human HCT116 cells
SNB-75 [23] = test: Growth inhibition of human SNB75 cells assessed tumor cell growth at 10^-5 M; parameters: scale not given: the % may be the effect or the level left; procedure, shortened: as §1
[24] = Growth inhibition of human RPMI8266 cells
HL-60(TB) = test: Growth inhibition of human HL-60(TB) cells assessed tumor cell growth at 10^-5 M; parameters: scale not given: the % may be the effect or the level left
Procedure, shortened: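 HL-60(TB), part of the 60-line panel, tested at a single concentration of 10^-5 M. The read-out is percent tumor cell growth relative to untreated growth.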

[25] = Growth inhibition of human […] cells assessed tumor cell growth at 10^-5 M; parameters: scale not given: the % may be the effect or the level left; procedure, shortened: as §2
BT-549 = test: Growth inhibition of human BT549 cells assessed tumor cell growth at 10^-5 M; parameters: scale not given: the % may be the effect or the level left; procedure, shortened: as §2
K562 [26] = test: Growth inhibition of human K562 cells assessed tumor cell growth at 10^-5 M; parameters: scale not given: the % may be the effect or the level left; procedure, shortened: as §2
SW-620 = test: Growth inhibition of human SW620 cells assessed tumor cell growth at 10^-5 M; parameters: scale not given: the % may be the effect or the level left; procedure, shortened: as §1
HOP-92 = test: Growth inhibition of human HOP92 cells assessed tumor cell growth at 10^-5 M; parameters: scale not given: the % may be the effect or the level left; procedure, shortened: as §2
OVCAR-8 = test: Growth inhibition of human OVCAR8 cells assessed tumor cell growth at 10^-5 M; parameters: scale not given: the % may be the effect or the level left; procedure, shortened: as §2
OVCAR-5 [27] = test: Growth inhibition of human OVCAR5 cells
SF-268 [28] = test: Growth inhibition of human SF268 cells assessed tumor cell growth at 10^-5 M; parameters: scale not given: the % may be the effect or the level left; procedure, shortened: as §2
SF-268 [29] = test: Growth inhibition of human SF268 cells
SK-OV-3 [30] = test: Growth inhibition of human SKOV3 cells assessed tumor cell growth at 10^-5 M; parameters: scale not given: the % may be the effect or the level left; procedure, shortened: as §2
MOLT-4 = test: Growth inhibition of human MOLT4 cells
SK-MEL-2 = test: Growth inhibition of human SK-MEL-2 cells assessed tumor cell growth at 10^-5 M; parameters: scale not given: the % may be the effect or the level left; procedure, shortened: as §2
EKVX = test: Growth inhibition of human EKVX cells assessed tumor cell growth at 10^-5 M; parameters: scale not given: the % may be the effect or the level left; procedure, shortened: as §2
[31] = read-out: LC50 (the source's name)

Compound: O=C1/C(=C\c2ccccn2)c2ccccc2N1c1c(Cl)cccc1Cl
- GI50 (SF-295): 1700 nM
- CC50 (SF-295; [31]): 13.8 µM
- GI50 (IGROV-1 [1]): 1700 nM
- GI50 (SK-MEL-5 [2]): 1600 nM
- CC50 (SK-MEL-5 [2]; [31]): 5.7 µM
- GI50 (CAKI-1): 1300 nM
- CC50 (CAKI-1; [31]): 7.4 µM
- GI50 (UACC-257): 1700 nM
- CC50 (UACC-257; [31]): 18.2 µM
- GI50 (ACHN [3]): 1800 nM
- CC50 (ACHN [3]; [31]): 7.2 µM
- GI50 (KM12): 1800 nM
- CC50 (KM12; [31]): 6.3 µM
- Activity (SNB-19): 34.85%
- GI50 (M14 [4]): 1700 nM
- CC50 (M14 [4]; [31]): 7.7 µM
- Activity (NCI-H522 [5]): 36.79%
- GI50 (LOX IMVI [6]): 1700 nM
- CC50 (LOX IMVI [6]; [31]): 6.4 µM
- Activity (SK-MEL-5 [7]): 23.68%
- GI50 (SK-OV-3 [8]): 3.4 µM
- CC50 (SK-OV-3 [8]; [31]): 74.1 µM
- GI50 (NCI-H522 [9]): 1600 nM
- LC50 (concentration killing 50% of cells) (NCI-H522 [9]): 7.5 µM
- GI50 (SN12C): 2200 nM
- CC50 (SN12C; [31]): 58.8 µM
- Activity [10]: 22.94%
- GI50 (UO-31 [11]): 1400 nM
- CC50 (UO-31 [11]; [31]): 6 µM
- GI50 [12]: 5.6 µM
- CC50 [12, 31]: > 100 µM
- Activity (IGROV-1 [13]): 8.25%
- GI50 (SNB-75 [14]): 1400 nM
- CC50 (SNB-75 [14]; [31]): 32.3 µM
- GI50 (TK-10 [15]): 3000 nM
- CC50 (TK-10 [15]; [31]): 50.1 µM
- GI50 (COLO 205): 2300 nM
- LC50 (COLO 205): > 100 µM
- Activity (UO-31 [16]): 16.75%
- Activity (LOX IMVI [17]): -89.2%
- GI50 (K562 [18]): 3.9 µM
- CC50 (K562 [18]; [31]): > 100 µM
- Activity (ACHN [19]): 19.58%
- Activity (HCT-15): 12.58%
- GI50 (OVCAR-4): 3.7 µM
- CC50 (OVCAR-4; [31]): > 100 µM
- Activity (U-251): -2.48%
- Activity (NCI-H226): 25.22%
- Activity (OVCAR-5 [20]): 122.39%
- Activity (TK-10 [21]): 52%
- Activity (SF-539): 1.27%
- Activity (M14 [22]): -43.6%
- GI50 (NCI/ADR-RES): 3000 nM
- CC50 (NCI/ADR-RES; [31]): > 100 µM
- GI50 (HCT-116): 1700 nM
- CC50 (HCT-116; [31]): 6.9 µM
- Activity (SNB-75 [23]): -17.92%
- GI50 [24]: 2200 nM
- CC50 [24, 31]: > 100 µM
- Activity (HL-60(TB)): 1.39%
- Activity [25]: -12.52%
- Activity (BT-549): -17.72%
- Activity (K562 [26]): 9.42%
- Activity (SW-620): -56.9%
- Activity (HOP-92): -7.93%
- Activity (OVCAR-8): 4.47%
- GI50 (OVCAR-5 [27]): 2400 nM
- CC50 (OVCAR-5 [27]; [31]): > 100 µM
- Activity (SF-268 [28]): 7.81%
- GI50 (SF-268 [29]): 3.6 µM
- CC50 (SF-268 [29]; [31]): 40.7 µM
- Activity (SK-OV-3 [30]): 39.19%
- GI50 (MOLT-4): 4.4 µM
- LC50 (MOLT-4): > 100 µM
- Activity (SK-MEL-2): 48.8%
- Activity (EKVX): 27.21%
